Data published in PubChem BioAssay AID1525 (The Scripps Research Institute Molecular Screening Center, 2009).
The list shows a part of the results. Values without a mark were called inactive. The source made the active and inactive calls.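 The calls were made as follows: active = mean activation over replicates above a set limit taken from the earlier TRPN1 channel primary screen (cut at about 19% in these data); inactive = the rest.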

Test system: TRPN1 (NOMPC) [Danio rerio]
Assay: zebrafish TRPN1 channel agonists, counter-screen for TRPML3 agonist project, cell-based, HEK293 TRPN1-YFP, Fluo-8 calcium (AID 1525)
Conditions: Fluo-8 calcium fluorescence, at 3 µM, stronger effect = higher value, scaled: carbachol wells 100%, DMSO wells 0%
In short: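 Assay system: HEK293 cells expressing zebrafish TRPN1-YFP channel; Times: dye loading 1 h 37 °C plus 30 min ambient; Detection: Fluo-8 calcium, trypan red quencher, 5 s basal, 120 s post-addition; Controls: carbachol 87 µM as high, DMSO 0.3% as low; Repeats: triplicate wells per compound.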

Structure (SMILES) | activation
COc1ccc(Cl)cc1N(CC(=O)N1CCCCC1)S(C)(=O)=O | 2.78%
COc1cc(/C=C(\C#N)c2nc3c(s2)CC(C)CC3)ccc1O (stereo not drawn) | 14%
COc1ccccc1N(CC(=O)N1CCCCC1)S(=O)(=O)c1ccccc1 | 1.91%
CC1CCCC(C)N1C(=O)CN1CCN(c2nc(-c3ccc(F)cc3)cs2)CC1 (stereo not drawn) | 4.68%
CC1=CC(C)(C)N(C(=O)CSc2nnc(-c3ccccc3)o2)c2ccc(C)cc21 | 0.12%
COc1ccc(N(CCC#N)S(=O)(=O)c2ccc(Cl)cc2)cc1 | 0.61%
O=S(=O)(Nc1ccccc1N1CCOCC1)c1ccc(Cl)s1 | 0.07%
c1ccc2c(C[n+]3csc4ccccc43)cccc2c1 | -0.03%
Cc1cccc(C)c1N1CCN(S(=O)(=O)N2CCCCC2)CC1 | 28.3% (active)
CC1(C)CCCC2=C1CC1C(=O)N(c3ccccc3)C(=O)C1C2 (stereo not drawn) | -0.48%
C=C(C)Cn1c(C)cc(C)c(S(=O)(=O)c2ccccc2C)c1=O | -3.19%
COc1ccc(-c2noc(CN(C)S(=O)(=O)c3ccc(C)cc3)n2)cc1 | 5.96%
O=C(CC(O)(C(F)(F)F)C(F)(F)F)Nc1ccc(Cl)c(Cl)c1 | 21.3% (active)
CCOc1ccc(S(=O)(=O)N2CCCCCC2)c2ccccc12 | -0.72%
CCOC(=O)C1=C(NC(=S)NC(=O)c2ccccc2)c2ccccc2CC1(C)C | 15.5%
CCN(CC)C(=O)CC1(c2ccccc2OC)CCOC(C(C)C)C1 (stereo not drawn) | -1.47%
CCN(CC)S(=O)(=O)c1ccc2c3c(cccc13)C(=O)S2 | -0.76%
COc1ccc(S(=O)(=O)N2CCCC2)c(C)c1C | 0.75%
